Laboratory results reported in ChEMBL document CHEMBL1128515, “Cardioselective anti-ischemic ATP-sensitive potassium channel openers. 3. Structure-activity studies on benzopyranyl cyanoguanidines: modification of the cyanoguanidine portion” (J Med Chem, 1995).

How the values were obtained:
Assay type in all cases: functional
Rattus norvegicus [1] = organism: Rattus norvegicus; assay: Tested for the vasorelaxant potency in methoxamine contracted rat aorta
In short: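 Rat aortic tissue contracted with methoxamine. The IC50 is the concentration producing relaxation.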

Rattus norvegicus [2] = organism: Rattus norvegicus; assay: Concentration necessary for increase in time to contracture by 25% in the globally ischemic rat hearts
In short: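 Isolated rat hearts, perfused and then made globally ischemic. The EC25 is the concentration giving a 25% increase in time to onset of contracture. Time to contracture is the time during total global ischemia for end-diastolic pressure to rise 5 mmHg above baseline.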

Rattus norvegicus [3] = organism: Rattus norvegicus; assay: Ratio of the concentration increasing time to contracture by 25% (EC25) in rat heart and concentration showing vasorelaxant potency (IC50) in rat aorta.
In short: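 Cardiac selectivity index: the ratio of vasorelaxant potency (IC50 for relaxing methoxamine-contracted rat aorta) to anti-ischemic potency (EC25 for increasing time to contracture in globally ischemic isolated perfused rat hearts).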

Rattus norvegicus [4] = organism: Rattus norvegicus; assay: Concentration necessary for increase in time to contracture at a concentration of 10 uM in ischemic rat hearts

| Structure (SMILES) | IC50 (Rattus norvegicus [1]) | EC25 (Rattus norvegicus [2]) | Ratio (Rattus norvegicus [3]) | Activity (Rattus norvegicus [4]) | Increase (Rattus norvegicus [2]) |
| --- | --- | --- | --- | --- | --- |
| CC1(C)Oc2ccc(C#N)cc2[C@@H](NC(=O)NCc2ccccc2)[C@@H]1O | 5.6 µM | >30 µM |  |  |  |
| CC1(C)Oc2ccc(C#N)cc2[C@@H](/N=C(\NC#N)Nc2ccccc2)[C@@H]1O (stereo in doubt; 3) |  | 11 µM | 7.9 |  |  |
| CC(=O)c1ccc(N/C(=N/[C@@H]2c3cc(C#N)ccc3OC(C)(C)[C@H]2O)NC#N)cc1 | 21 µM | 52 µM | 2.5 |  |  |
| CC1(C)Oc2ccc(C#N)cc2[C@@H](/N=C(\NC#N)Nc2ccc(C(=O)O)cc2)[C@@H]1O | > 100 µM |  |  |  |  |
| COC(=O)c1cn([C@@H]2c3cc(C#N)ccc3OC(C)(C)[C@H]2O)c2ccccc12 |  | 3.2 µM |  |  |  |
| CC1(C)Oc2ccc(C#N)cc2[C@@H](NC(=O)Nc2ccncc2)[C@@H]1O | 8.5 µM |  |  |  | 1% |
| C/N=C(\NC#N)N[C@@H]1c2cc(C#N)ccc2OC(C)(C)[C@H]1O |  | 13.3 µM | 66.5 |  |  |
| COC(=O)c1cc2ccccc2n1[C@@H]1c2cc(C#N)ccc2OC(C)(C)[C@H]1O |  | 8.1 µM |  |  |  |
| CC1(C)Oc2ccc(C#N)cc2[C@@H](NC(=O)Nc2ccccn2)[C@@H]1O | 0.44 µM | 2.6 µM | 5.9 |  |  |
| CC1(C)Oc2ccc(C#N)cc2[C@@H](/N=C(\NC#N)Nc2ccc(C(F)(F)F)cc2)[C@@H]1O |  |  | 1.4 |  |  |
| CC1(C)Oc2ccc(C#N)cc2[C@@H](N2CCN(c3ccccc3)C2=O)[C@@H]1O | 23.7 µM | 10 µM | 0.42 |  |  |
| CC1(C)Oc2ccc(C#N)cc2[C@@H](/N=C(\NC#N)Nc2ccc3c(c2)CCC3)[C@@H]1O | 41.3 µM | 3.5 µM | 0.08 |  |  |
| CC1(C)Oc2ccc(C#N)cc2[C@@H](NC(=O)Cc2ccccc2)[C@@H]1O | 1.8 µM | 22.2 µM | 12.3 |  |  |
| Cc1cccc(N/C(=N/[C@@H]2c3cc(C#N)ccc3OC(C)(C)[C@H]2O)NC#N)c1 |  | 2.7 µM |  |  |  |
| CSc1ccc(N/C(=N/[C@@H]2c3cc(C#N)ccc3OC(C)(C)[C@H]2O)NC#N)cc1 | 6.3 µM |  |  |  |  |
| CC1(C)Oc2ccc(C#N)cc2[C@@H](N2CCCC2=O)[C@@H]1O [CROMAKALIM] |  |  | 278.1 |  |  |
| CC1(C)Oc2ccc(C#N)cc2[C@@H](/N=C(\NC#N)Nc2ccc(Cl)c(F)c2)[C@@H]1O | 1.66 µM |  |  |  |  |
| CC1(C)Oc2ccc(C#N)cc2[C@@H](NC(=O)Nc2cccnc2)[C@@H]1O | 0.5 µM | 4.2 µM | 8.4 |  |  |
| COC(=O)c1ccc(N/C(=N/[C@@H]2c3cc(C#N)ccc3OC(C)(C)[C@H]2O)NC#N)cc1 | 18.4 µM |  |  |  |  |
| CCC(C)(C)/N=C(\NC#N)N[C@@H]1c2cc(C#N)ccc2OC(C)(C)[C@H]1O |  |  | 0.7 |  |  |
| CC1(C)Oc2ccc(C#N)cc2[C@@H](/N=C(\NC#N)Nc2ccc([N+](=O)[O-])cc2)[C@@H]1O | 0.3 µM | 6.2 µM | 20.6 |  |  |
| CC1(C)Oc2ccc(C#N)cc2[C@@H](/N=C(\NC#N)Nc2cccc(C(F)(F)F)c2)[C@@H]1O | 1.6 µM | 5.3 µM | 3.3 |  |  |
| Cc1ccc(N/C(=N/[C@@H]2c3cc(C#N)ccc3OC(C)(C)[C@H]2O)NC#N)cc1C | 5.1 µM | 2.5 µM | 0.49 |  |  |
| CC1(C)Oc2ccc(C#N)cc2[C@@H](n2c(O)nc3ccccc32)[C@@H]1O |  | 11.7 µM |  |  |  |
| CC1(C)Oc2ccc(C#N)cc2[C@@H](/N=C(\NC#N)Nc2ccccc2)[C@@H]1O (stereo in doubt; 22) |  | 6.1 µM | 4.7 |  |  |
| CC1(C)Oc2ccc(C#N)cc2[C@@H](n2cc(C#N)c3ccccc32)[C@@H]1O | 2.2 µM | 25.5 µM | 11.5 |  |  |
| CC1(C)Oc2ccc(C#N)cc2[C@@H](/N=C(\NC#N)Nc2ccc(Cl)cc2)[C@@H]1O |  |  | 1.4 |  |  |
| CC1(C)Oc2ccc(C#N)cc2[C@@H](/N=C(\NC#N)Nc2ccc(Cl)c(Cl)c2)[C@@H]1O | 4.6 µM | 12.9 µM | 2.8 |  |  |

Continued, in another order:

| IC50 (Rattus norvegicus [1]) | Structure (SMILES) | EC25 (Rattus norvegicus [2]) | Ratio (Rattus norvegicus [3]) | Activity (Rattus norvegicus [4]) | Increase (Rattus norvegicus [2]) |
| --- | --- | --- | --- | --- | --- |
| 0.03 µM | CC1(C)Oc2ccc(C#N)cc2[C@@H](NC(=O)c2ccccc2)[C@@H]1O | 11.8 µM | 393 |  |  |
| 4.1 µM | COC(=O)c1cccc(N/C(=N/[C@@H]2c3cc(C#N)ccc3OC(C)(C)[C@H]2O)NC#N)c1 |  |  |  |  |
| 0.6 µM | CC1(C)Oc2ccc(C#N)cc2[C@@H](/N=C(\NC#N)Nc2cccc(Cl)c2)[C@@H]1O | 1.4 µM | 2.3 |  |  |
| 3.5 µM | CC1(C)Oc2ccc(C#N)cc2[C@@H](/N=C(\NC#N)NNc2ccccc2)[C@@H]1O |  |  | 4% |  |
| 2.7 µM | Cc1ccc(N/C(=N/[C@@H]2c3cc(C#N)ccc3OC(C)(C)[C@H]2O)NC#N)cc1 | 1.6 µM | 0.6 |  |  |
| > 100 µM | CC1(C)Oc2ccc(C#N)cc2[C@@H](/N=C(\NC#N)Oc2ccccc2)[C@@H]1O | 68.8 µM |  |  |  |
| 1.4 µM | CSc1cccc(N/C(=N/[C@@H]2c3cc(C#N)ccc3OC(C)(C)[C@H]2O)NC#N)c1 | 8.2 µM | 5.6 |  |  |
| 4.9 µM | CC1(C)Oc2ccc(C#N)cc2[C@@H](/N=C(\NC#N)Sc2ccccc2)[C@@H]1O | >30 µM |  |  |  |
| 8.4 µM | CC(=O)c1cccc(N/C(=N/[C@@H]2c3cc(C#N)ccc3OC(C)(C)[C@H]2O)NC#N)c1 |  |  |  |  |
| > 100 µM | CC1(C)Oc2ccc(C#N)cc2[C@@H](/N=C(\NC#N)Nc2cccc(C(=O)O)c2)[C@@H]1O |  |  |  |  |
| 0.67 µM | CC1(C)Oc2ccc(C#N)cc2[C@@H](/N=C(\NC#N)Nc2cccc([N+](=O)[O-])c2)[C@@H]1O | 5 µM | 7.5 |  |  |
| 2.4 µM | CC1(C)Oc2ccc(C#N)cc2[C@@H](/N=C(\NC#N)NCc2ccccc2)[C@@H]1O | >30 µM |  |  |  |
| 32.5 µM | COc1ccc(N/C(=N/[C@@H]2c3cc(C#N)ccc3OC(C)(C)[C@H]2O)NC#N)cc1 | 5.3 µM | 0.16 |  |  |
